Test [1] relates to Candida albicans. Description: Antifungal activity against Candida albicans. It counts as functional, organism-based. In short, it runs like this: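 Candida albicans tested by resazurin microplate assay, with IC50 in µg/mL.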
In test [2] the test system is KB. Briefly: Cytotoxicity against human KB cells by resazurin microplate assay. Type of test: functional, cell-based. In short, it runs like this:
(§1)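 Resazurin microplate assay on KB (oral human epidermoid carcinoma), MCF-7 (human breast cancer) and NCI-H187 (human small-cell lung cancer) cells, with IC50 in µg/mL.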

In test [3] the test system is Plasmodium falciparum. Description: Antimalarial activity against Plasmodium falciparum K1 assessed as [G-3H]hypoxanthine uptake after 24 hrs by scintillation counting. Conditions: K1, 24 h. It counts as functional, organism-based. In outline: (§2)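 Plasmodium falciparum strain K1 tested by microculture radioisotope technique, with IC50 in µg/mL.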
Test [4] concerns NCI-H187. Briefly: Cytotoxicity against human NCI-H187 cells by resazurin microplate assay. Type of test: functional, cell-based. In outline: as §1
The subject of test [5] is MCF7. Description: Cytotoxicity against human MCF7 cells by resazurin microplate assay. It counts as functional, cell-based. In short, it runs like this: as §1
In test [6] the test system is Vero. Description: Cytotoxicity against african green monkey Vero cells by green fluorescent protein assay. It counts as cell-based. Conditions: Chlorocebus sabaeus. In outline: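 Vero (African green monkey kidney fibroblast) cytotoxicity measured by green fluorescent protein (GFP)-based method.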
Test [7] relates to Plasmodium falciparum. Briefly: Antimalarial activity against Plasmodium falciparum K1. It counts as functional, organism-based. In outline: as §2

Values after ≈ are worked out from the molar mass of the structure shown.

For `NC(=O)c1ccc2c(c1)C=C/C(=C\Cl)CO2`, the IC50 was above 50 µg/mL in test [1]; 12.1 µg/mL (≈ 51.6 µM) in test [2]; above 10 µg/mL in test [3]; above 50 µg/mL in test [4]; above 50 µg/mL in test [5]; above 50 µg/mL in test [6].
For `C[C@@H]1[C@H](O)[C@@H](C)/C=C/C=C/C=C/C=C/C=C/C=C/C=C/[C@H](O[C@@H]2O[C@H](C)[C@@H](O)[C@H](N)[C@@H]2O)C[C@@H]2O[C@](O)(C[C@@H](O)C[C@@H](O)[C@H](O)CC[C@@H](O)C[C@@H](O)CC(=O)O[C@H]1C)C[C@H](O)[C@H]2C(=O)O` [AMPHOTERICIN B], it took 0.07 µg/mL (≈ 0.0758 µM) to reach half-maximal inhibition in test [1] (IC50).
Take `C[C@H]1[C@@H](O)O[C@@H]2O[C@@]3(C)CC[C@H]4[C@H](C)CC[C@@H]1[C@@]24OO3` [ARTENIMOL]: in test [3], the IC50 worked out at 0.0011 µg/mL (≈ 0.00387 µM).
For the molecule `COc1cccc2c1C(=O)c1c(O)c3c(c(O)c1C2=O)C[C@@](O)(C(=O)CO)C[C@@H]3O[C@H]1C[C@H](N)[C@H](O)[C@H](C)O1` [DOXORUBICIN], the IC50 came to 0.25 µg/mL (≈ 0.46 µM) in test [2], 0.04 µg/mL (≈ 0.0736 µM) in test [4] and 0.57 µg/mL (≈ 1.05 µM) in test [5].
Take `CO/C=C(/C(=O)OC)[C@H](C)[C@H](/C=C/c1ccccc1)OC`: the concentration for half-maximal inhibition (IC50) in test [1] is 0.76 µg/mL (≈ 2.62 µM); in test [2], 5.48 µg/mL (≈ 18.9 µM); in test [4] it was 15.1 µg/mL (≈ 52 µM); in test [5] it was above 50 µg/mL; in test [6] it was 39.2 µg/mL (≈ 135 µM); in test [7], 3 µg/mL (≈ 10.3 µM).
On to `O=C(O)c1ccc2c(c1)C=C/C(=C\Cl)CO2`, for which the half-maximal inhibitory concentration (IC50) in test [1] is above 50 µg/mL; in test [2], 0.78 µg/mL (≈ 3.3 µM); in test [3] it was above 10 µg/mL; in test [4], 11.7 µg/mL (≈ 49.3 µM); in test [5], above 50 µg/mL; in test [6], above 50 µg/mL.
As for `Cc1c2ccncc2c(C)c2c1[nH]c1ccccc12` [ELLIPTECINE], the IC50 in test [2] was found to be 0.45 µg/mL (≈ 1.83 µM); in test [4], 0.68 µg/mL (≈ 2.76 µM); in test [6] it was 1.18 µg/mL (≈ 4.79 µM).
As for `CO\C=C(C(=O)OC)/C(C)=C(\C=C\c1ccc(Cl)c(OC)c1)OC` [9-METHOXYSTROBILURIN B], the IC50 in test [1] stood at 0.22 µg/mL (≈ 0.624 µM); in test [2], 5.45 µg/mL (≈ 15.4 µM); in test [3] it was 0.3 µg/mL (≈ 0.85 µM); in test [4] it was 0.4 µg/mL (≈ 1.13 µM); in test [5], 4.86 µg/mL (≈ 13.8 µM); in test [6], 7.91 µg/mL (≈ 22.4 µM).
Consider `CO\C=C(C(=O)OC)/C(C)=C(\C=C\c1ccc2c(c1)OC(C)(C)[C@@H](OCC=C(C)C)CO2)OC`, for which the IC50 in test [1] was 0.5 µg/mL (≈ 1.06 µM); in test [2], 14.3 µg/mL (≈ 30.3 µM); in test [3], 0.03 µg/mL (≈ 0.0635 µM); in test [4], 0.36 µg/mL (≈ 0.762 µM); in test [5] it was 15.4 µg/mL (≈ 32.6 µM); in test [6], 24 µg/mL (≈ 50.7 µM).
Take `CO\C=C(C(=O)OC)/C(C)=C(\C=C\c1ccccc1)OC` [9-METHOXYSTROBILURIN A]: the IC50 in test [1] turned out to be 0.06 µg/mL (≈ 0.208 µM); in test [2] it was 1.39 µg/mL (≈ 4.82 µM); in test [3] it was 0.39 µg/mL (≈ 1.35 µM); in test [4] it was 1.57 µg/mL (≈ 5.44 µM); in test [5], 12.4 µg/mL (≈ 43.1 µM); in test [6], 21.3 µg/mL (≈ 73.8 µM).
For the molecule `CO/C=C(/C(=O)OC)[C@H](C)[C@H](/C=C/c1ccc(Cl)c(OC)c1)OC` [(-)-OUDEMANSIN B], the IC50 turned out to be 0.89 µg/mL (≈ 2.51 µM) in test [1]; 0.73 µg/mL (≈ 2.06 µM) in test [2]; 0.02 µg/mL (≈ 0.0564 µM) in test [4]; 27.8 µg/mL (≈ 78.5 µM) in test [5]; 14.3 µg/mL (≈ 40.2 µM) in test [6]; 0.4 µg/mL (≈ 1.13 µM) in test [7].
